Drawing on ChEMBL document CHEMBL5365542, “Difluoromethyl-1,3,4-oxadiazoles Are Selective, Mechanism-Based, and Essentially Irreversible Inhibitors of Histone Deacetylase 6” (J Med Chem, 2023), this text covers inhibition for two molecules.

By inhibition is commonly meant the drop in the measured response relative to a control, in per cent.

Assay [1] deals with Histone deacetylase 2 (Homo sapiens) (UniProt Q92769). Kind of assay: Inhibition of C-terminal 6His-tagged human recombinant HDAC2 (1 to 488 residues) expressed in Sf9 insect cells using Z-Lys(Ac)-AMC as fluorogenic substrate at 10 uM preincubated for 60 mins followed by substrate addition and measured after 90 mins by microplate reader analysis relative to control. The settings on record: time 150.0 min. The method, boiled down:
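Human recombinant enzyme was preincubated with 3-fold inhibitor dilutions for 60 min at 25 °C in Tris-HCl pH 8.0 buffer with BSA. ZMAL (75 μM solution) was then added, and the mix was incubated 90 min at 37 °C (max 1% DMSO). Trypsin was added for 30 min at 37 °C, and fluorescence was read at ex 355/em 460. Tested at least twice in duplicate.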

For assay [2], the system named is T1, Histone deacetylase 6 (Danio rerio), F8W4B7 [H574A].
T1 sequence (whole entry): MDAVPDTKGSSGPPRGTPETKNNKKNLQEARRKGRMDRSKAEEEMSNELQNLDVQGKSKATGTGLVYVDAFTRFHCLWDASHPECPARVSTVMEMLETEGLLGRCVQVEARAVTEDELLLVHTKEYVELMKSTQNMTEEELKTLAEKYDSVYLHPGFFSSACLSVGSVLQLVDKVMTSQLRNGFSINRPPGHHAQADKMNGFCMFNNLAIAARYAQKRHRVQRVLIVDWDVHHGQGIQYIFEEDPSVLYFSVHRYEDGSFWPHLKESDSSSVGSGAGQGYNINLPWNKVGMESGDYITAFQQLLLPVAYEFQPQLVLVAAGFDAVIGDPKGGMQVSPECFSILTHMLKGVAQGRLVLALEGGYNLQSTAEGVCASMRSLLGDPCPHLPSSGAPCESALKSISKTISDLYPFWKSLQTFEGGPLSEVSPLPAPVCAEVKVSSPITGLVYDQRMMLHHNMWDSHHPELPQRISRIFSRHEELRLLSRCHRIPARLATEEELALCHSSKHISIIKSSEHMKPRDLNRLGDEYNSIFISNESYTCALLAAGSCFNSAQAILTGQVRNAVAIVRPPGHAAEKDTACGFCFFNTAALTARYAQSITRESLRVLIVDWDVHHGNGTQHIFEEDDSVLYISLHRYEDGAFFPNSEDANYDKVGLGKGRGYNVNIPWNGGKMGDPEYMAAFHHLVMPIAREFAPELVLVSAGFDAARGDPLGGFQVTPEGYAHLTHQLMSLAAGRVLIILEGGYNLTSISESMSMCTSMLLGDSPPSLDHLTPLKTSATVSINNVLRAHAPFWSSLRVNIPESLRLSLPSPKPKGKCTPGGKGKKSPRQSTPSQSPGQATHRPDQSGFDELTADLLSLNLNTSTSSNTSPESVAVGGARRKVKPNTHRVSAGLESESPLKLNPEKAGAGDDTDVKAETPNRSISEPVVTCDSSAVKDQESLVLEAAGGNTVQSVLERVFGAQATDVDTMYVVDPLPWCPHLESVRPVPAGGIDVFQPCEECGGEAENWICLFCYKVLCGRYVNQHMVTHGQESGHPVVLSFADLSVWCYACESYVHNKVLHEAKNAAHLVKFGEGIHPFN
The assay is described as follows: Irreversible inhibition of Danio rerio HDAC6 H574A mutant catalytic domain 2 assessed as enzyme catalysed ring opening by measuring reduction in 2-(benzylamino)-N'-(2,2,2-trifluoroacetyl)pyrimidine-5-carbohydrazide formation at 100 uM incubated overnight by LC-MS analysis. The method, boiled down:
(§1)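 Zebrafish HDAC6 CD2 mutants were made by site-directed mutagenesis and expressed in BL21(DE3). Enzyme at 50 μM was incubated overnight with 100 μM inhibitor in 50 mM HEPES pH 7.5, 100 mM KCl, 1 mM TCEP, 5% glycerol; an enzyme-free control was included. Protein was methanol-precipitated and filtered, and products were analysed by C18 UPLC-MS with a 2-min gradient.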

Assay [3] addresses Histone deacetylase 4 (Homo sapiens) (UniProt P56524). The assay is described as follows: Inhibition of N-terminal GST-tagged/C-terminal His-tagged human HDAC4 (627 to 1084 residues) expressed in Sf9 insect cells using Boc-Lys(Tfa)-AMC as fluorogenic substrate at 10 uM preincubated for 60 mins followed by substrate addition and measured after 90 mins by microplate reader analysis relative to control. The following applies: time 150.0 min. In a few lines: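 Recombinant human HDAC4 was preincubated with inhibitor for 60 min at 25 °C in Tris-HCl pH 8.0/BSA buffer. Boc-Lys(Tfa)-AMC (42.86 μM solution) was then added for 90 min at 37 °C, followed by trypsin for 30 min at 37 °C. Fluorescence was read at ex 355/em 460. Tested at least twice in duplicate.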

The test system of assay [4] is T2, Histone deacetylase 6 (Danio rerio), F8W4B7 [Y745F].
T2 sequence (whole entry): T1 sequence (whole entry) with A574H, Y745F
Kind of assay: Irreversible inhibition of Danio rerio HDAC6 Y745F mutant catalytic domain 2 assessed as enzyme catalysed ring opening by measuring reduction in 2-(benzylamino)-N'-(2,2,2-trifluoroacetyl)pyrimidine-5-carbohydrazide formation at 100 uM incubated overnight by LC-MS analysis. In a few lines:
as §1

Numbering of substitutions follows the chain as printed. Active and inactive are the calls of the source. No cut-off for these calls is given here. A value given as a limit tells only on which side of the number the result lay.

Chain of Histone deacetylase 2 (Homo sapiens) (Q92769 whole entry, the tested form may be a part): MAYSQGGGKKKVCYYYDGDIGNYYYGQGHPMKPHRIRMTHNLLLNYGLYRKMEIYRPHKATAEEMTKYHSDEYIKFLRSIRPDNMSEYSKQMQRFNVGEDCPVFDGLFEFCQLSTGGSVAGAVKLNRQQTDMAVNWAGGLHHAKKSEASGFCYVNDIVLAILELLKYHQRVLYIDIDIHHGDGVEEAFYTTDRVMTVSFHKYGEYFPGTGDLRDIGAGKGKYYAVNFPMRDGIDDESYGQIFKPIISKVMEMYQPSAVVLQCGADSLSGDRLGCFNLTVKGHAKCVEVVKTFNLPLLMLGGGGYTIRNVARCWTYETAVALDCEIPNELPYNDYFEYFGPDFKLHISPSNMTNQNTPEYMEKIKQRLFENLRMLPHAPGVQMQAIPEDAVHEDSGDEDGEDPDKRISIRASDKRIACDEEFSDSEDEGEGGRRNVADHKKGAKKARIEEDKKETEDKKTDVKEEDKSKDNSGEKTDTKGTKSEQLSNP
Chain of Histone deacetylase 4 (Homo sapiens) (P56524 whole entry, the tested form may be a part): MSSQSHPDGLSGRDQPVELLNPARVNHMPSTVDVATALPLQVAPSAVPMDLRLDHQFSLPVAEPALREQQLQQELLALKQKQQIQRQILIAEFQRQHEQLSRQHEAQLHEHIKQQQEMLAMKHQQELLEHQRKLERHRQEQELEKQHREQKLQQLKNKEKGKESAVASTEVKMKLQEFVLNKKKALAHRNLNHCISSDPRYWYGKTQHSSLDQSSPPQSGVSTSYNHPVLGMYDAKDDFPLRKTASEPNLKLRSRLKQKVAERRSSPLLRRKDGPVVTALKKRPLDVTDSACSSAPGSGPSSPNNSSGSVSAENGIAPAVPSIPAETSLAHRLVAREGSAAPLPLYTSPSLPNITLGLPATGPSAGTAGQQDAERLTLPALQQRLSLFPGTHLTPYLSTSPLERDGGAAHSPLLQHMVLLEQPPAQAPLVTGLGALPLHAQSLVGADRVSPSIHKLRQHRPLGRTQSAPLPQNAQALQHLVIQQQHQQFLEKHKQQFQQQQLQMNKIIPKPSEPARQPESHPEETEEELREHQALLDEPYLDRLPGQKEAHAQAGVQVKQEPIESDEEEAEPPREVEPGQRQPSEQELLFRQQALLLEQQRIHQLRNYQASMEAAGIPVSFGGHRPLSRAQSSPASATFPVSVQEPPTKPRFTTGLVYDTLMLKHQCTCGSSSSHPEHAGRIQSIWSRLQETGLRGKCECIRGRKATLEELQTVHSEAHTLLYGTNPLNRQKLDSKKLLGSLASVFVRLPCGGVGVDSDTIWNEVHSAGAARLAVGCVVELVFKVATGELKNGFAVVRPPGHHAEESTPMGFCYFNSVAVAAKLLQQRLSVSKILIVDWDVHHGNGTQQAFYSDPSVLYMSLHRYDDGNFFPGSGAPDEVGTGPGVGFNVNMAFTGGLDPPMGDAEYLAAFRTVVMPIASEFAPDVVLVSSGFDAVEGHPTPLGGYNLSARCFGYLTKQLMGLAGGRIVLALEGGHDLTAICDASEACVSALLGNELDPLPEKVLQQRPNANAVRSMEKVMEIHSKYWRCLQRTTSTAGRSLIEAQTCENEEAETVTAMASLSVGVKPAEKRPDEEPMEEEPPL

For `FC(F)c1nnc(-c2cnc(NCc3ccccc3)nc2)o1`, the inhibition in assay [1] and in assay [3] was under 15% in each case. For the same molecule, the inhibition result in assay [2] was “Active”. Also, the inhibition entry in assay [4] was “inactive”.

For the molecule `FC(F)(F)c1nnc(-c2cnc(NCc3ccccc3)nc2)o1`, the inhibition in assay [1] and in assay [3] was under 15% in each case. Moreover, the inhibition result in assay [2] was “Active”. Besides, the inhibition entry in assay [4] was “inactive”.
